Screens as filed in PubChem.
Most compounds without a hit are left out; they make up all but 2.5% or so of the library.
SENP8 block-1 = blocks human SENP8 cleavage of Nedd8 substrate. 360,000 compounds, 0.64% hits. Q96LD8. recombinant SENP8, Nedd8 substrate fluorescence. inhibition, % at 20 µM; in the data active means inhibition mostly above about 40%, no sharp cut-off; inactive means mostly below about 27%
SENP6 block = blocks the human protease SENP6 | Recombinant SENP6 catalytic domain, aminoluciferin luminescence | inhibition, % at 10 µM | 330,000 compounds, 1.8% hits | AID 2599;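 active means inhibition above about 50% at the single tested dose, limit read from the data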;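 further: plate controls were DMSO wells with enzyme for no effect and DMSO wells lacking enzyme for full effect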
SENP1 inh = blocks the human SENP1 SUMO protease catalytic domain | recombinant SENP1 catalytic domain, CyPet-SUMO1-YPet FRET cleavage | AID 624204 | inhibition, % at 10 µM | 360,000 compounds, 0.21% hits;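 active means inhibition at least 30% at 10 µM, raw YFP signal under a set limit, fluorescence ratio 0.5 to 1.5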;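 further: 0% = enzyme with DMSO and 100% = no enzyme wells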
Target sequence (Q9P0U3 419-644 limits assumed): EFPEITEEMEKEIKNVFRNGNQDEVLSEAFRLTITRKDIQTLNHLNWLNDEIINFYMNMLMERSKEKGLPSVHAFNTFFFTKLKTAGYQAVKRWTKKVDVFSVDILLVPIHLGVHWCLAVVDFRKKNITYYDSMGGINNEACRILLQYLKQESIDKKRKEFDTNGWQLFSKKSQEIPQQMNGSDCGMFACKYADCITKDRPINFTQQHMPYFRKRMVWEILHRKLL
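system = hSENP1 catalytic domain, recombinant | reagent = SFCypet-SUMO1-SFYpet substrate at 25 nM | doses = one dose per compound, 10 µM, 0.5% DMSO | incubation = enzyme reaction for 50 min at room temperature, dark | measured by = FRET, CFP and YFP emission | controls = no-enzyme low, enzyme-DMSO high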
SENP7 block = SENP7 protease inhibition | 330,000 compounds, 1.5% hits | AID 434973 | recombinant SENP7, Z-RLRGG-aminoluciferin luminescence, 40 min | inhibition, % at 5 µM;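 active means inhibition above about 50% at the single test dose, limit read from the data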;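 further: plate controls were DMSO with enzyme for no effect and no enzyme buffer wells for full effect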
SENP8 block-2 = blocks the human protease SENP8. Q96LD8. purified SENP8, Z-RLRGG-aminoluciferin cleavage, luminescence. inhibition, % at 10 µM. 330,000 compounds, 1.2% hits; in the data active means inhibition above about 50%
SENP8 confirm = confirmation of human SENP8 protease inhibitors | 6,200 compounds, 40% hits | AID 488912 | Recombinant SENP8, Z-RLRGG-aminoluciferin luminescence, 60 min | shares compounds with SENP7 block | inhibition, % at 12.5 µM;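 active means mean inhibition across replicates above about 50%, limit read from the data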
SENP6 confirm = confirmation of human SENP6 protease inhibitors. shares compounds with SENP7 block. recombinant SENP6, Z-RLRGG-aminoluciferin luminescence. inhibition, % at 12.5 µM. 6,200 compounds, 58% hits
SENP7 confirm = confirmation of human SENP7 protease inhibitors | recombinant SENP7, Z-RLRGG-aminoluciferin luminescence, 40 min | AID 488917 | 6,200 compounds, 69% hits | inhibition, % at 12.5 µM | shares compounds with SENP7 block
Casp3 select = selectivity test for SENP inhibitors: human caspase-3 inhibition; shares compounds with SENP7 block; purified caspase-3, Z-DEVD-aminoluciferin luminescence, 60 min; inhibition, % at 12.5 µM; 6,200 compounds, 60% hits; AID 488918;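 active means mean inhibition above about 50%, limit read from the data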;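 further: plate controls were enzyme with DMSO for no effect and wells without caspase-3 for full effect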
Target sequence (P42574 28-227 limits assumed): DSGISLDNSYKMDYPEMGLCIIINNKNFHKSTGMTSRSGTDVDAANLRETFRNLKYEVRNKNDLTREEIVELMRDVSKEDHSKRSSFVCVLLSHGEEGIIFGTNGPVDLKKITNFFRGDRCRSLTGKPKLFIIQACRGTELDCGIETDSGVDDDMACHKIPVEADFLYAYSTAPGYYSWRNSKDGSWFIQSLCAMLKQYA
SENP luc ctr = counter-screen for SENP inhibitors: luminescence interference; shares compounds with SENP7 block; Pre-incubated SENP8/Z-RLRGG-aminoluciferin, luciferase luminescence interference; inhibition, % at 12.5 µM; 6,200 compounds, 39% hits;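 active means mean inhibition above about 50% when retested at one dose, limit read from the data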;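 further: plate controls were DMSO wells with completed reaction for no effect and substrate without enzyme for full effect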
Starred values were filed as active, the others as inactive; i = inactive; x = no result given.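 How the source made its calls, unless noted: active means mean inhibition above about 50% in the one-dose retest (limit read from the data); inactive means the rest.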

SMILES	SENP8 block-1	SENP6 block	SENP1 inh	SENP7 block	SENP8 block-2	SENP8 confirm	SENP6 confirm	SENP7 confirm	Casp3 select	SENP luc ctr
O=S(=O)(c1cccc(F)c1)N1CCN(c2nc(-c3cccnc3)nc3ccccc23)CC1	-73	-11	-1	-4	-10	x	x	x	x	x
CCCOC(=O)c1ccc(NC(=O)c2ccoc2C)cc1	17	95*	3	93*	89*	94*	95*	101*	92*	66*
COc1cccc(Cn2c(N)c(C#N)c3nc4ccccc4nc32)c1OC	-380	85*	-42	26	38	-19	-11	-8	-9	-7
COC(=O)/C(C#N)=C(/Nc1ccc(F)c(Cl)c1)C(F)(F)F	11	-16	0	6	2	x	x	x	x	x
COC(=O)c1sccc1NC(=O)c1ccc2c(c1)OCO2	-60	-5	2	6	-24	x	x	x	x	x
c1ccc2c(c1)Cn1c-2nc2ccccc21	-1	92*	2	91*	81*	90*	88*	99*	95*	86*
O=C(NCC1CCCO1)c1ccc2c3n(nc2c1)-c1ccccc1CO3 (stereo unspecified)	-184	15	-3	-3	11	x	x	x	x	x
Nc1ccc2nc(-c3cc(Cl)c(N)c(Cl)c3)[nH]c2c1	-329	87*	-32	77*	64*	-20	73*	94*	82*	76*
CCc1nc2ccc(C(=O)NCCN3CCOCC3)cn2c1N(C)Cc1ccc(OC)cc1	3	x	-1	x	x	x	x	x	x	x
COc1cc(/C=C(\C#N)c2nc3ccccc3o2)ccc1O	-53	95*	-46	80*	90*	94*	94*	99*	86*	41
Nc1nc(-c2ccc3c(c2)CCCC3)cs1	17	79*	-2	56*	53*	65*	75*	91*	51*	70*
O=c1nc2c(-c3cccc(Br)c3)n[nH]n2c2ccccc12	-304	88*	-26	80*	92*	38	45	24	61*	4
Cc1ccc(/C=N/Nc2cccc(C(=O)O)c2)s1	-39	95*	-35	97*	96*	99*	100*	103*	92*	98*
COCCNC(=O)CN1C(=O)/C(=C/c2ccccc2)Oc2ccc(C(C)(C)C)cc21	-295	1	-5	3	7	x	x	x	x	x
Cc1ccc(C)c(N2CC(C(=O)Nc3cc(C)on3)CC2=O)c1 (stereo unspecified)	17	0	0	-2	-6	x	x	x	x	x
O=C(Nc1ccc(F)cc1)c1ccccc1NS(=O)(=O)N1CCCC1	-298	-8	1	11	0	x	x	x	x	x
CCOc1ccc(N/C=C/C(=O)c2ccc3ccccc3c2)c([N+](=O)[O-])c1	25	-18	17	-8	-3	x	x	x	x	x
COn1c(-c2ccccc2)nc2ccc(Cl)cc21	-22	54*	2	23	22	39	39	72*	39	44
O=C(Nc1ccc2ccccc2c1)c1ccc(Cl)cc1	9	41	0	51*	-2	-8	15	33	67*	13
Cc1ccc(Nc2c([N+](=O)[O-])ccc3nonc23)cc1C	28	-24	2	6	7	x	x	x	x	x
Cc1ccc(NC2=CC(=O)C(=O)c3ccccc32)c(C)c1	-415	51*	-1	32	49	-4	42	-3	4	2
O=C(/C=C/c1ccccc1)Nc1scc(-c2ccccc2)c1C(=O)O	-3	x	1	x	x	x	x	x	x	x
Cc1ccsc1/C=N/NC(=O)c1ccccn1	-3	61*	2	47	30	50	40	78*	84*	60*
O=C(O)c1ccc(-c2ccccn2)s1	-4	5	0	8	-2	x	x	x	x	x
COc1ccc(CC(NC(C)=O)C(=O)NC2CCN(C(=O)C3CCCCC3)CC2)cc1OC (stereo unspecified)	1	10	3	-1	5	x	x	x	x	x
SMILES	SENP8 block-1	SENP6 block	SENP1 inh	SENP7 block	SENP8 block-2	SENP8 confirm	SENP6 confirm	SENP7 confirm	Casp3 select	SENP luc ctr
Clc1cccc(-c2nc(-c3ccc(-c4nn[nH]n4)cc3)no2)c1	14	99*	0	79*	95*	97*	97*	100*	83*	89*
COc1ccc(-n2nc3c(c2NC(=O)C(C)Oc2ccccc2)CS(=O)C3)cc1 (stereo unspecified)	4	-8	-1	-2	-3	x	x	x	x	x
Cc1ccc(NC(=O)c2ccccc2F)nc1	-318	74*	2	51*	44	33	58*	85*	86*	49
CCOc1ccccc1NC(=O)Nc1ccc2c(c1)OCO2	-1	86*	-1	85*	72*	4	81*	97*	79*	79*
COc1cccc(COc2ccc3c(C)cc(=O)oc3c2)c1	-116	77*	3	71*	68*	4	75*	90*	65*	62*
O=C(c1cc(-c2ccc(Cl)cc2Cl)on1)N1CCOCC1	13	62*	1	-9	47	49	49	85*	72*	51*
Cc1ccc(-c2nc(SC(C)C(=O)N3CCOCC3)n[nH]2)cc1 (stereo unspecified)	28	-2	0	12	-2	x	x	x	x	x
CN(C)c1ccc(N=Nc2cccc3ccoc23)cc1	24	86*	5	90*	84*	77*	77*	94*	48	28
CCn1c(=O)n(CC)c2cc(N3CCCC3)c(NC(=O)c3cc(Cl)ccc3OC)cc21	21	-18	2	12	0	x	x	x	x	x
Clc1nc(CN2CCCCC2)nc2sc3c(c12)CCC3	-17	11	-2	-1	3	x	x	x	x	x
O=[N+]([O-])c1ccccc1OCc1nc(-c2cccs2)no1	12	-15	2	14	2	x	x	x	x	x
Cc1cc(C=C2C(=O)c3ccccc3C2=O)c(C)n1-c1ccccc1	-21	92*	-20	93*	74*	9	10	3	20	-3
O=C(O)/C=C/C(=O)Nc1cccc2cccnc12	10	6	0	1	-5	x	x	x	x	x
CC1(C(=O)NS(=O)(=O)c2ccc(Br)cc2)CCN1C(=O)CCC1CCCC1 (stereo unspecified)	15	x	2	x	x	x	x	x	x	x
